Calls of active or inactive are those of the source. The calls are words filed in the database; no cut-off is given here.
Tests used:
[1] = target: T1, Indoleamine 2,3-dioxygenase 1 (Homo sapiens, UniProt P14902); test: Inhibition of human IDO1 expressed in Escherichia coli at 10 uM using L-tryptophan as substrate after 1 hr by UV absorption analysis
Method in brief: (§1)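 N-terminal human IDO1 or TDO was expressed in E. coli and Ni affinity-purified. Enzyme (100 nM) was incubated with compounds for 1 h at room temperature in Ca/Mg-free potassium phosphate buffer with […], 40 mM ascorbate, 200 µg/ml catalase and 20 µM methylene blue. Stop: 30% TCA, 65°C 15 min. Kynurenine read with DMAB at 480 nm against a standard curve. Triplicate, mean ± SD.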
Target sequence in this assay (P14902 whole entry, looked up): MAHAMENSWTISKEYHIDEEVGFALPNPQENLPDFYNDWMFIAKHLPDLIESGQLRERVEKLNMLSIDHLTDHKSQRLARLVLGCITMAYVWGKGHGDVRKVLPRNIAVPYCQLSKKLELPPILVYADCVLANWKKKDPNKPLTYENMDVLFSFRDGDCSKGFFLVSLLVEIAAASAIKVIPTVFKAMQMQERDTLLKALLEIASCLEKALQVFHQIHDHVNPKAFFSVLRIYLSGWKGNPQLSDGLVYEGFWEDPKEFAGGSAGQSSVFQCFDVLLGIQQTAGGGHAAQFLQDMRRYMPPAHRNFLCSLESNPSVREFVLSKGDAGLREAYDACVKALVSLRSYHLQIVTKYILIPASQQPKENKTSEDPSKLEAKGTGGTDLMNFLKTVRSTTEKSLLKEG

[2] = target: T2, Tryptophan 2,3-dioxygenase (Homo sapiens, UniProt P48775); test: Inhibition of human TDO expressed in Escherichia coli at 10 uM using L-tryptophan as substrate after 1 hr by UV absorption analysis; method in brief: as §1
Target sequence in this assay (P48775 whole entry, looked up): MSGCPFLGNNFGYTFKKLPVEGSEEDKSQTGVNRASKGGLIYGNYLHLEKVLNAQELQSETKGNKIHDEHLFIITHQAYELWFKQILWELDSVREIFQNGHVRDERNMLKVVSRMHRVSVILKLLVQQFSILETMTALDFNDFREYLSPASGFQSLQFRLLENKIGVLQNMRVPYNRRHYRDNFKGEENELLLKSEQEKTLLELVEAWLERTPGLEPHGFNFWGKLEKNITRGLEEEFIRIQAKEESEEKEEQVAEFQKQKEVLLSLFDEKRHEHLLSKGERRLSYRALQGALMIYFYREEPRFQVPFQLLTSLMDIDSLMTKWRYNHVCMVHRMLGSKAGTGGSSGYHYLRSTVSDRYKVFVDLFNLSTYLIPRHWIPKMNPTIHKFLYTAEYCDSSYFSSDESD

HeLa [3] = test: Reduction in IFN-gamma-induced GAPDH expression in human HeLa cells by Western blot analysis; type: ADME, cell-based
Method in brief: (§2)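 HeLa cells were pretreated for 2 h with inhibitors (10, 20, 50 µM) or a JAK inhibitor (1 µM), then given IFNγ 50 ng/mL for 24 h; 0.5% DMSO served as negative control. RIPA lysates with equal protein were run on 10% SDS-PAGE and blotted to nitrocellulose. Probes: rabbit anti-IDO1 (1:1000) and anti-GAPDH (1:4000) overnight at 4°C; HRP anti-rabbit 90 min.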

[4] = target: T1, Indoleamine 2,3-dioxygenase 1; test: Inhibition of human IDO1 expressed in Escherichia coli using L-tryptophan as substrate after 1 hr by UV absorption analysis; method in brief: as §1
Target sequence in this assay (P14902 whole entry): as the sequence (P14902 whole entry, looked up) above

[5] = target: T2, Tryptophan 2,3-dioxygenase; test: Inhibition of human TDO expressed in human A172 assessed as reduction in kynurenine formation using L-tryptophan as substrate after 24 hrs
Method in brief: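 A172 cells, which express TDO highly, were plated at 2 × 10^4 cells/well overnight. Cells were then exposed to compounds with L-Trp (20 µg/ml) for 24 h. Medium was treated with 30% TCA at 65°C for 30 min and centrifuged. Kynurenine was measured with 2% p-DMAB at 480 nm against an L-kynurenine standard curve.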

CT26 [6] = test: Antitumor activity against mouse CT26 cells transplanted in Balb/c mouse assessed as tumor growth inhibition at 20 mg/kg/day, po administered for 18 consecutive days relative to control; type: functional; settings: read-out: TGI
Method in brief: (§3)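 CT26 cells (100 µL of 1 × 10^7 cells/mL suspension) were injected s.c. into Balb/c mice. After 4 days, mice were randomized, 6 per group, and dosed orally once daily at 20, 40 or 80 mg/kg/day. Vehicle was 5% DMSO, 20% PEG400 and 75% deionized water. Tumors were measured by caliper every 3 days; volume = a × b²/2.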

CT26 [7] = test: Antitumor activity against mouse CT26 cells transplanted in Balb/c mouse assessed as tumor growth inhibition at 40 mg/kg/day, po administered for 18 consecutive days relative to control; type: functional; settings: read-out: TGI; method in brief: as §3
CT26 [8] = test: Antitumor activity against mouse CT26 cells transplanted in Balb/c mouse assessed as tumor growth inhibition at 80 mg/kg/day, po administered for 18 consecutive days relative to control; type: functional; settings: read-out: TGI; method in brief: as §3
[9] = target: T2, Tryptophan 2,3-dioxygenase; test: Inhibition of human TDO expressed in Escherichia coli at using L-tryptophan as substrate after 1 hr by UV absorption analysis; method in brief: as §1
Target sequence in this assay (P48775 whole entry): as the sequence (P48775 whole entry, looked up) above

HeLa [10] = test: Reduction in IFN-gamma-induced IDO1 expression in human HeLa cells by Western blot analysis; type: functional, cell-based; method in brief: as §2
[11] = target: T1, Indoleamine 2,3-dioxygenase 1; test: Inhibition of IDO1 in IFN-gamma-induced human HeLa cells assessed as reduction in L-kynurenine level after 24 hrs; type: cell-based
Method in brief: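 HeLa cells were plated for 24 h, then given IFNγ (50 ng/mL) plus inhibitors for 24 h; vehicle was 0.5% DMSO. Medium was mixed with 30% TCA and centrifuged. Supernatant kynurenine was reacted with 2% p-DMAB in acetic acid, read at 480 nm and quantified against an L-kynurenine standard curve. Triplicate, mean ± SD.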

HeLa [12] = test: Effect on IFN-gamma-induced IDO1 expression in human HeLa cells at 10 to 50 uM by Western blot analysis; type: functional, cell-based; method in brief: as §2
[13] = target: T2, Tryptophan 2,3-dioxygenase; test: Inhibition of TDO (unknown origin)
Target sequence in this assay (P48775 whole entry): as the sequence (P48775 whole entry, looked up) above

Row | SMILES | inhibition [1] | inhibition [2] | other results
1 | Oc1ccc(CNc2cc(Br)cc3[nH]ncc23)cc1O | 50% | inactive | 
2 | FC(F)(F)c1cccc(CNc2cc(Br)cc3[nH]ncc23)c1 | 16% | 56% | 
3 | Cc1cc(O)ccc1CNc1cc(Br)cc2[nH]ncc12 | 60% | 19% | 
4 | Nc1ccc(CNc2cc(Br)cc3[nH]ncc23)cc1 | 3% | 24% | 
5 | Brc1cc(NCc2cccc3nonc23)c2cn[nH]c2c1 | 91% | 85% | Activity (HeLa [3]): Toxic; IC50 [4]: 740 nM; IC50 [5]: 7540 nM; inhibition [5]: Dose-dependent effect; inhibition in vivo at 20 mg/kg/day (CT26 [6]): 21.7%; inhibition in vivo at 40 mg/kg/day (CT26 [7]): 38.1%; inhibition in vivo at 80 mg/kg/day (CT26 [8]): 47.3%; IC50 [9]: 2940 nM; Activity (HeLa [10]): Dose-dependent effect; IC50 [11]: 1370 nM; inhibition [11]: Dose-dependent effect
6 | Nc1nc(CNc2cc(Br)cc3[nH]ncc23)cs1 | inactive | 73% | 
7 | N#Cc1ccc(CNc2cc(Br)cc3[nH]ncc23)cc1 | 70% | 73% | 
8 | Oc1ccc(CNc2cc(Br)cc3[nH]ncc23)c(F)c1 | 69% | inactive | 
9 | O=C(O)CNc1cccc(CNc2cc(Br)cc3[nH]ncc23)c1 | 57% | inactive | 
10 | Oc1ccc(CNc2cc(Br)cc3[nH]ncc23)cc1 |  | inactive | inhibition [11]: inactive; Activity (HeLa [12]): inactive
11 | Nc1cccc(CNc2cc(Br)cc3[nH]ncc23)c1 | 31% | inactive | 
12 | CC(C)Nc1cc(Br)cc2[nH]ncc12 | 47% | inactive | 
13 | Nc1ccc2ccccc2c1CNc1cc(Br)cc2[nH]ncc12 | 15% | inactive | 
14 | Oc1ccc(CNc2cc(Br)cc3[nH]ncc23)cc1Cl | 60% | 19% | 
15 | Brc1cc(NCc2cccc3sccc23)c2cn[nH]c2c1 | 3% | 56% | 
16 | CC(=O)Nc1ccc(CNc2cc(Br)cc3[nH]ncc23)cc1 | 48% | inactive | 
17 | Brc1cc(NCc2ccc3c(c2)OCO3)c2cn[nH]c2c1 | 68% | 62% | 
18 | Brc1cc(NCc2cnc[nH]2)c2cn[nH]c2c1 | 16% | 54% | 
19 | Nc1ccc(CCNc2cc(Br)cc3[nH]ncc23)cc1 | 2% | inactive | 
20 | Oc1ccc(CNc2cc(Br)cc3[nH]ncc23)c(O)c1 | 40% | inactive | 
21 | Brc1cc(NCc2cccs2)c2cn[nH]c2c1 | 54% | 53% | 

Row | SMILES | inhibition [1] | inhibition [2] | other results
22 | NS(=O)(=O)c1ccc(CNc2cc(Br)cc3[nH]ncc23)cc1 | 20% | 75% | 
23 | O=C1c2ccccc2-n2c1nc1ccccc1c2=O [TRYPTANTHRIN] |  |  | IC50 [13]: 900 nM
24 | Nc1ccccc1CC(=O)Nc1ccc(CCNc2cc(Br)cc3[nH]ncc23)cc1 | 3% | 29% | 
25 | Oc1ccc(CNc2cc(Br)cc3[nH]ncc23)cc1F | 52% | 26% | 
26 | CC(Nc1cc(Br)cc2[nH]ncc12)c1ccc([N+](=O)[O-])cc1 (stereo not drawn) | 17% | 56% | 
27 | Brc1cc(NCc2ccco2)c2cn[nH]c2c1 | 29% | 64% | 
28 | ONc1ccc(CNc2cc(Br)cc3[nH]ncc23)cc1 | inactive | 6% | 
29 | CCOC(=O)CNc1cccc(CNc2cc(Br)cc3[nH]ncc23)c1 | 29% | inactive | 
30 | Nc1cc(CNc2cc(Br)cc3[nH]ncc23)ccc1O | 32% | inactive | 
31 | Brc1cc(NCc2ccncc2)c2cn[nH]c2c1 | 54% | 55% | 
32 | Nc1ccccc1CNc1cc(Br)cc2[nH]ncc12 | 36% | inactive | 
33 | O=C(Nc1ccc(CCNc2cc(Br)cc3[nH]ncc23)cc1)NC1CCOCC1 | inactive | 20% | 
34 | OCc1ccc(CNc2cc(Br)cc3[nH]ncc23)cc1 | 45% | 56% | 
35 | CN1CCN(C(=O)c2ccc(Cn3nnc4c3C(=O)c3ccccc3C4=O)cc2)CC1 |  |  | IC50 [13]: 30 nM
36 | CC(Nc1cc(Br)cc2[nH]ncc12)c1ccccc1 (stereo not drawn) | 14% | inactive | 
37 | NS(=O)(=O)NCCNc1nonc1/C(=N/O)Nc1ccc(F)c(Br)c1 [EPACADOSTAT] |  |  | inhibition in vivo at 20 mg/kg/day (CT26 [6]): 39.2%
38 | OC1CCCC(Nc2cccc(CNc3cc(Br)cc4[nH]ncc34)c2)C1 (stereo not drawn) | 52% | 50% | 
39 | Cc1cc(CNc2cc(Br)cc3[nH]ncc23)ccc1O | 28% | 30% | 
40 | Oc1cccc(CNc2cc(Br)cc3[nH]ncc23)c1 | 45% | 55% | 
41 | O=C1CCCC(Nc2cccc(CNc3cc(Br)cc4[nH]ncc34)c2)C1 (stereo not drawn) | 52% | 46% | 
42 | ONc1cccc(CNc2cc(Br)cc3[nH]ncc23)c1 | 53% | inactive | 
